Compound activity deposited in PubChem BioAssay by Broad Institute.
Compounds with a hit are over-represented: about 1.2% of the library has one in this group of screens.
FN deposit inh – inhibitors of fibronectin matrix deposition, primary screen, AH1F cells, Alexa488-fibronectin fluorescence, plate reader; AH1F fibroblasts, overnight; inhibition, % at 12.6 µM; 0.086% of 350,000 active; AID 743247, 2014;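 active = mean inhibition across replicates of 30% or more, regardless of how many single replicates reach that level; inconclusive = mean under 30% yet at least half of replicates reach 30%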
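Measured by – fluorescence 485/525 nm · System – AH1F fibroblast monolayer, labelled fibronectin deposition · Amount – 10000 cells per well · Buffer or medium – serum-reduced DMEM (2% serum) · Doses – single dose, pinned · Also added – fluorescent fibronectin at 24 nM final · Schedule – 1 h cell attachment, overnight exposure to compound and label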
RAD54 branch – inhibitors of human RAD54 branch migration, primary screen, biochemical, fluorescence, single point. DNA repair and recombination protein RAD54-like (Homo sapiens), Q92698. RAD54 Holliday junction branch migration, FAM/BHQ fluorescence. inhibition, % at 10.4 µM. 0.14% of 360,000 active;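 active = mean normalized replicate activity at least 40 and at least half of replicates scoring 40 or more; inconclusive = only one of the two criteria met; inactive = mean below 40 and under half of replicates reaching 40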;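 note: inhibitors cause a drop in the FAM fluorescence signal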
Target sequence (Q92698 whole entry, looked up): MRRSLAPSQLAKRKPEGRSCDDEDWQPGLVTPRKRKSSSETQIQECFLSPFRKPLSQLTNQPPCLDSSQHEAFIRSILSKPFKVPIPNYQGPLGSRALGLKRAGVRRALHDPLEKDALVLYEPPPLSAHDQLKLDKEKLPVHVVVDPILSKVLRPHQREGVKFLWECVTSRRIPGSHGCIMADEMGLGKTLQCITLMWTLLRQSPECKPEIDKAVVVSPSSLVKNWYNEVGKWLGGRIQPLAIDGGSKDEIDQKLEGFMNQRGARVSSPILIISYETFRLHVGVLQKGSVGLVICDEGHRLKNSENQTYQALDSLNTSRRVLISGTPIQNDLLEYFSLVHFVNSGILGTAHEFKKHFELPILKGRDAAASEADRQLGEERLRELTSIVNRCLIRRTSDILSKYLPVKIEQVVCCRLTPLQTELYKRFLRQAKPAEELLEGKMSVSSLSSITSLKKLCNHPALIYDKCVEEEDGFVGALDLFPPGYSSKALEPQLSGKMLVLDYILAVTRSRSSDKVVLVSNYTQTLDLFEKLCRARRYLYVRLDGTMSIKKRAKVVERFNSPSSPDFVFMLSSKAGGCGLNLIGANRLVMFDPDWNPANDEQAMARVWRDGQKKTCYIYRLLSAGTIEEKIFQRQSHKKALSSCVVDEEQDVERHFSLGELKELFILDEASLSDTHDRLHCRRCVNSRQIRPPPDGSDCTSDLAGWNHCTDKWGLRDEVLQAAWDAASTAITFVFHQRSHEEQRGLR
RAD52 anneal inh – RAD52 DNA annealing inhibitors, primary screen, biochemical, FRET, single point, set 2; DNA repair protein RAD52 homolog (Homo sapiens), P43351; recombinant RAD52 DNA annealing, FRET fluorescence; inhibition, % at 18.7 µM; 0.46% of 360,000 active;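 active = every replicate showing at least 50% inhibition; inconclusive = mean inhibition at least 50% but not in every replicate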
MLL AF4-AF9 inh – inhibitors of AF4 peptide binding to AF9, primary screen, biochemical, AlphaScreen, biotin-AF4 peptide, FLAG-AF9, single point; 0.47% of 350,000 active; inhibition, % at 10 µM;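 active = every replicate reaching a set inhibition limit, whatever the replicate mean, cut at about 25% in these data; inconclusive = mean inhibition reaches that limit but some replicates miss it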
NSD2 HMT inh – NSD2 histone methyltransferase inhibitors, primary screen, biochemical, AlphaScreen, single concentration, set 2 | AID 743445, 2014 | Histone-lysine N-methyltransferase NSD2 (Homo sapiens), O96028 | NSD2 peptide methylation, 120 min | 0.54% of 310,000 active | inhibition, % at 12.5 µM; in the data active = inhibition above about 50%
Glyco luc inh – increase of ERlucT glycosylation luciferase signal, primary screen, N-linked glycosylation inhibitor project, D54 ERlucT cells, luminescence, set 2 | AID 588692, 2011 | 0.23% of 360,000 active | reporter increase, % at 12.5 µM | D54 ERlucT glycosylation luciferase reporter, 24 h; percent of 100 nM tunicamycin response;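 active = mean luciferase reporter signal, scaled so untreated is 0 and the glycosylation-blocking control 100, at or above a set limit in every replicate; inconclusive = mean reaches the limit but not every replicate does; inactive = mean below the limit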;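 note: luciferase carries N-glycosylation sites so blocking glycosylation raises the light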
DNA binding – DNA binding of candidate compounds, dose response, artefact control for RAD54 inhibitor project, biochemical, fluorescence polarization, cherry-pick; shares compounds with RAD54 branch; Acridine orange-DNA displacement, 20 min; AC50, µM (top dose mostly 35 µM); 8% of 460 active;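 active = signal drop giving an AC50 within twice the top valid tested concentration of each sample, actives reach about 35 µM in these data; inactive = activity opposite to expected, plus the rest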;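 note: polarization loss reports compound binding to salmon sperm DNA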
DNA binder FP – DNA-binding compounds via dye displacement, dose response, artefact control for RAD52 inhibitor project, biochemical, fluorescence polarization, cherry-pick | 8% of 1,000 active | AID 652128, 2013 | AC50, µM | shares compounds with RAD52 anneal inh | Salmon sperm DNA/acridine orange FP displacement;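 active = fitted half-maximal concentration for signal loss at or below twice the highest dose tested, in every separate run, actives reach about 64 µM in these data; inconclusive = runs disagree, or flat partial signal loss, or poor fit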
Hits are given with their value; . = inactive; ? = inconclusive; / = not tested or not shown; ! = repeats disagree.

SMILES	FN deposit inh	RAD54 branch	RAD52 anneal inh	MLL AF4-AF9 inh	NSD2 HMT inh	Glyco luc inh	DNA binding	others
CN(C)CCCNc1c2ccccc2nc2ccccc12	.	99	87	.	/	.	7.6µM	DNA binder FP=9.3µM
COCC(=O)N1[C@@H]2c3ccc(C4=CCCCC4)c(=O)n3C[C@@H]2[C@@H](CO)[C@@H]1C(=O)N1CCCCC1	/	.	.	.	/	/	/
COc1cc(C(=O)NC2CCN(C)CC2)ccc1Nc1ncc2c(n1)N(C1CCCCC1)CCC(=O)N2C	.	78	97	.	/	52	.	DNA binder FP=.
CCOC(=O)c1c(C)n(C)c2ccc(OCC(O)CN3CCC(C)CC3)cc12 (centres undefined)	.	?	.	.	/	.	.
Cc1ccc(C(=O)c2oc3ccc(Cl)cc3c2NC(=O)CN2CCN(C)CC2)cc1	.	82	82	31	.	.	.	DNA binder FP=.
CCc1ccc2nc3nc(C)cc(C)c3c(N)c2c1	/	88	83	.	.	85	.	DNA binder FP=.
Cc1c(O)c(CN2CCCCC2)cc2c1oc(=O)c1ccccc12	/	/	/	/	.	.	/
COc1cc(OC)c2nc(C)c3c(c2c1)N(c1ccc(O)cc1)CC3	/	51	/	/	.	28	.
COc1ccccc1S(=O)(=O)N[C@H]1CC[C@@H](CCn2cc(C3CCCC3)nn2)O[C@H]1CO	.	/	.	.	/	/	/
O=C1C(Cl)=C(N2CCCCC2)C(=O)C(Cl)=C1c1cnc(N2CCCCC2)s1	/	.	/	/	/	.	/
CCCCN(CC)CCNC(=O)c1cc2c(=O)n(C)c3ccccc3c2n1C	.	56	.	.	/	.	.
CC1(C)Oc2cc(N)c([N+](=O)[O-])cc2O1	/	.	/	/	.	.	/
CN1c2ccc(-c3ccccc3F)cc2[C@H]2[C@H](CCN2C(=O)Nc2ccc(F)cc2)[C@H]1CO	.	.	.	.	/	/	/
CCN(CC)CCNc1ccc(CO)c2sc3ccccc3c(=O)c12	.	100	54	.	/	.	29µM	DNA binder FP=22µM
CN1CCCC1CCNc1ccc2sc3ccccc3c(=O)c2c1 (centres undefined)	.	56	.	26	/	.	.
COc1cc2c(cc1OC)C(c1cccs1)N(C(=O)C(C)C)CC2 (centres undefined)	/	.	/	/	.	.	/
CC(=O)N(C)C[C@H]1Oc2cc(C#Cc3ccncc3)ccc2S(=O)(=O)N([C@@H](C)CO)C[C@H]1C	.	.	.	.	/	/	/
Cc1ccc(Nc2cc(C)nc3c(C)cccc23)cc1	.	?	.	.	.	.	.
Nc1nc2c(ncn2[C@@H]2O[C@H](CNCc3ccc(F)c(N4CCOCC4)c3)[C@@H](O)[C@H]2O)c(=O)[nH]1	.	.	.	.	/	.	/
COc1ccc(Cc2c(-c3ccc(OC)c(OC)c3)nc3c(C)cc(Br)cn23)c(C)c1	.	60	52	.	/	.	.	DNA binder FP=.
CC1CCN(C(=O)c2ccc3c(c2NCCO)C(=O)c2ccccc2C3=O)CC1	/	.	/	/	/	.	/
CC(=O)N1[C@H](CNC(=O)CN2CCOCC2)[C@H](c2ccccc2)[C@@H]1CO	.	.	/	/	/	/	/
CCN(CC)CCNC(=S)Nc1ccc2nc(N3CCN(CC)CC3)cc(C)c2c1	.	79	93	.	.	.	.	DNA binder FP=.
COc1ccc(NC(=O)N(C)C[C@H]2OCCCC[C@@H](C)Oc3ccc(NS(=O)(=O)c4c(C)noc4C)cc3C(=O)N([C@H](C)CO)C[C@H]2C)cc1	/	.	/	/	/	/	/
C=CCN1C(=O)C(C)(C)Nc2ccccc21	.	?	/	/	.	.	.
SMILES	FN deposit inh	RAD54 branch	RAD52 anneal inh	MLL AF4-AF9 inh	NSD2 HMT inh	Glyco luc inh	DNA binding	others
COc1ccc2c3c(n(C)c2c1)[C@H](CO)N(C(=O)Nc1ccccc1F)CC31CN(C(C)=O)C1	/	/	.	.	/	/	/
CN(C)CCCNc1ncnc2oc(-c3ccccc3)c(-c3ccccc3)c12	.	.	.	.	.	.	/	DNA binder FP=.
Cc1cccc(C)c1Nc1c(-c2ccccn2)nc2ccccn12	.	.	.	/	.	.	/
O=C(Nc1nc2ccccc2s1)c1cccs1	/	/	/	/	.	/	/
CCN(CC)CCCNC(=O)c1cc(Nc2ccc(OC)cc2OC)nc2ccccc12	.	.	.	.	.	.	/	DNA binder FP=.
CC(Oc1ccc2c3c(c(=O)oc2c1)CCCC3)C(=O)NCCN1CCOCC1 (centres undefined)	.	.	.	.	.	.	/
COc1ccc(S(=O)(=O)Nc2ccc3c(c2)C(=O)N([C@H](C)CO)C[C@H](C)[C@H](CN(C)Cc2ccncc2)OCCCC[C@@H](C)O3)cc1	/	.	.	.	/	/	/
COc1ccc(/C=C2/CCc3ccccc3C2=O)cc1OC	.	.	/	/	.	.	/
COc1ccc2nc(C)cc(Nc3ccc(N4CCOCC4)cc3)c2c1	/	?	/	/	.	49	.
O=c1c2ccccc2sc2ccc(NCCCN3CCOCC3)cc12	.	51	.	.	/	.	.
Cc1noc(C)c1S(=O)(=O)Nc1ccc2c(c1)C(=O)N([C@@H](C)CO)C[C@@H](C)[C@@H](CN(C)S(=O)(=O)c1ccc(F)cc1)OCCCC[C@H](C)O2	/	.	.	.	/	/	/
C[C@@H]1CN([C@@H](C)CO)C(=O)c2cccc(NC(=O)CCCCCC(=O)Nc3ccccc3N)c2O[C@@H]1CN(C)C(=O)Nc1ccc2c(c1)OCO2	.	/	.	.	/	/	/
COc1ccc(NC(=O)N(C)C[C@H]2Oc3c(NS(C)(=O)=O)cccc3C(=O)N([C@@H](C)CO)C[C@@H]2C)cc1	/	.	.	.	/	/	/
C[C@@H]1CCCCO[C@H](CN(C)C(=O)C2CCCCC2)[C@@H](C)CN([C@@H](C)CO)C(=O)c2cc(NS(C)(=O)=O)ccc2O1	/	.	.	.	/	/	/
Cc1[nH]ccc2cc3nc4ccccc4c3cc12	.	83	101	.	.	.	.	DNA binder FP=?
c1ccc(CNc2c3ccccc3nc3ccccc23)cc1	.	83	84	.	/	.	29µM	DNA binder FP=?
CCN(CC)CCNC(=O)c1cc2c(-c3ccc(Cl)cc3)nn(C)c2s1	.	113	61	.	/	36	.
Cc1cc(N2CCN(C)CC2)nc2ccc(NC(=S)NCCCN3CCc4ccccc4C3)cc12	.	80	100	.	/	.	.	DNA binder FP=.
CCOC(=O)c1c(NC(C)=O)sc2c(O)c(CN3CCN(CC)CC3)ccc12	/	62	/	/	/	.	.
C[C@@H]1CCCCO[C@@H](CN(C)CC2CC2)[C@H](C)CN([C@@H](C)CO)C(=O)c2cc(NC(=O)c3ccccc3)ccc2O1	.	/	/	.	/	/	/
Cc1c(O)c(CN(C)C)cc2c1oc(=O)c1ccccc12	.	?	.	.	.	.	.
